Furin inh = inhibitors of human furin | purified furin, fluorogenic substrate cleavage | inhibition, % at 20 µM or 30 µM | 0.061% of 220,000 active | AID 463115; in the data active means inhibition above about 25%
Cl transport mod = modulates chloride dependent transport by human KCC2; Q9H2X9; KCC2 cells, thallium flux FluoZin-2 fluorescence; B-score of Tl+ flux slope (higher = more flux/activation; lower = inhibition) at 10 µM; 2.2% of 190,000 active; AID 1456;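 active means thallium flux slope and its plate-corrected score both differing from the plate sample mean at a set confidence after two filtering rounds, in either direction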;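 further: slope of fluorescence scaled to starting intensity during 10 to 20 s after thallium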
Target sequence (Q9H2X9 whole entry, looked up): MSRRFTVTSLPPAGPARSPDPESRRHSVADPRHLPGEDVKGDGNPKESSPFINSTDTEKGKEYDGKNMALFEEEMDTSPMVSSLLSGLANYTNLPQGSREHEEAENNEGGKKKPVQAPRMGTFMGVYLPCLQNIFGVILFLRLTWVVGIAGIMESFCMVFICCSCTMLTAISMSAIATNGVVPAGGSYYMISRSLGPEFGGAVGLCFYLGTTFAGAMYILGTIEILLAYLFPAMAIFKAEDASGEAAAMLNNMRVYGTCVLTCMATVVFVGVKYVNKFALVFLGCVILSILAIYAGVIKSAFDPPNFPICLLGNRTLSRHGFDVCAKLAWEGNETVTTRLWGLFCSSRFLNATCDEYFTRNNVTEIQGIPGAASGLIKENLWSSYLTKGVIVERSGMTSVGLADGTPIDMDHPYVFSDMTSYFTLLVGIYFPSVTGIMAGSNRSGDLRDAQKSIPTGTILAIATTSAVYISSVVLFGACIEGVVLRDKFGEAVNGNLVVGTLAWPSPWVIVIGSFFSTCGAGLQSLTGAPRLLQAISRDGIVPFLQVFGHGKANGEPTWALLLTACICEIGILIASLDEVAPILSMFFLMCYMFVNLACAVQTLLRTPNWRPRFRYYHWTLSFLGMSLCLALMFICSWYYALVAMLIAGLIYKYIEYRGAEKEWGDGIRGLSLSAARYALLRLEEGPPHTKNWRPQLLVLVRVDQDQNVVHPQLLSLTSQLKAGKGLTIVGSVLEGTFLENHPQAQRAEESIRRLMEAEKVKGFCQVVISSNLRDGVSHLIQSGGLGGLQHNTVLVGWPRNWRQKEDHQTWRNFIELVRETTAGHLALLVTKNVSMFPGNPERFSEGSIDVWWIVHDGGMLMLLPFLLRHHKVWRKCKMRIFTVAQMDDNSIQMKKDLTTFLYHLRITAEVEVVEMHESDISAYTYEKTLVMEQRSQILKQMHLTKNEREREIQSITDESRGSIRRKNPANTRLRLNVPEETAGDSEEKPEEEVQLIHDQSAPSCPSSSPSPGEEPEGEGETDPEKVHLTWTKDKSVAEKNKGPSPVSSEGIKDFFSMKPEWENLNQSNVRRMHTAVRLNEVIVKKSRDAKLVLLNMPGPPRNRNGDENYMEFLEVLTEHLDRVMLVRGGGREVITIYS
NPY1 pot ag = potentiates or activates human NPY-Y1 receptor | activation, % at 3.6 µM | AID 1304 | NPY-Y1 expressing cells, potentiator/agonist activation | 0.37% of 220,000 active; in the data active means activation above about 33%, passing the limit was not always enough;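 further: cells stimulated with NPY at EC10 then isoproterenol at EC100; 0% = low agonist plus stimulus and 100% = saturating agonist plus stimulus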
NPY-Y2 antag = blocks the human neuropeptide Y Y2 receptor; P49146; NPY-Y2 expressing cells, antagonist mode; inhibition, % at 2.7 µM; 0.99% of 140,000 active; AID 793; in the data active means inhibition above about 17%;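 further: 0% = vehicle with agonist challenge and 100% = reference antagonist with challenge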
NPY Y1 blocker = NPY-Y1 (human) receptor antagonism. 1% of 200,000 active. HEK293-CNG Y1 cells, membrane potential fluorescence; NPY at EC95, then isoproterenol. inhibition, % at 3.6 µM;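 active means inhibition above the campaign mean inhibition of all tested compounds plus 3 SD, cut at about 20% in these data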;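 further: 0% = DMSO wells given NPY plus isoproterenol and 100% = isoproterenol alone without NPY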
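Material: HEK293 cells co-expressing NPY Y1 receptor and cyclic-nucleotide gated channel. Timing: compound incubation 1 h at room temperature, readout 45 min post-stimulation. Signal: fluorescence, membrane potential probe.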
NPY-Y2 PAM-ag = human NPY-Y2 potentiation or agonism, primary screen. cells expressing NPY-Y2, potentiator/agonist read-out. activation, % at 3.6 µM. 0.45% of 220,000 active. AID 1359; in the data active means activation above about 27%;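 further: cells stimulated with NPY near EC25 plus isoproterenol at EC100; 0% = vehicle plus submaximal agonist and 100% = vehicle plus saturating agonist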
KCC2 sec1 = KCC2 (human) modulation, secondary assay; 15% of 3,700 active; HEK293-KCC2, thallium flux, FluoZin2 fluorescence; active compounds read high; normalised thallium flux (F/F0 slope) at 10 µM; shares compounds with Cl transport mod; AID 1713;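 active means thallium flux slope above the same plate's solvent-only control mean plus 3 SD; inconclusive means the two replicate wells disagree; inactive means no significant difference from solvent-only control wells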
KCC2 bumet counter = bumetanide-insensitive thallium flux in KCC2 cells with ouabain, counter-screen | shares compounds with Cl transport mod | HEK293-KCC2 + bumetanide/ouabain, thallium flux FluoZin2; active compounds read high | normalized thallium flux at 10 µM | 49% of 3,700 active | AID 1714;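 active means thallium entry rate above the same plate's blocked-transporter control wells by more than 3 SD; inconclusive means the two repeat wells disagree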;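 further: raw slope of fluorescence over initial fluorescence between 10 and 20 s after thallium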
KCC2 secondary2 = KCC2 (human) modulation, second secondary assay; shares compounds with Cl transport mod; HEK293-KCC2, thallium flux FluoZin2 fluorescence; actives lie on both sides; F/F0 rise rate, 10–20 s post-thallium; normalized thallium flux at 10 µM; 23% of 3,700 active; AID 1715;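 active means thallium flux slope more than 3 SD above or below the plate's solvent-only control mean, mostly below; inconclusive means the two repeat wells disagreed; inactive means no significant shift from solvent-only controls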;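 further: raw slope with 0.1% DMSO as baseline and bumetanide as block control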
HEK counter1 = parental HEK flux effect, counter-screen | shares compounds with Cl transport mod | HEK293 parental cells, thallium flux FluoZin2, ouabain; baseline-ratio fluorescence slope, 10–20 s after thallium | thallium flux rate (normalised fluorescence) at 10 µM | 46% of 3,700 active | AID 1716;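 active means thallium flux rate significantly above the same plate's solvent-only control wells, beyond their mean plus 3 SD; inconclusive means the two replicate wells gave conflicting results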
KCC2 retest ouab = KCC2 (human) modulation, ouabain retest; HEK293-KCC2, thallium flux FluoZin2 fluorescence; bidirectional: low = inhibitor, high = activator; raw Tl+ flux slope (below DMSO = inhibition, above = activation) at 10 µM; AID 1717; shares compounds with Cl transport mod; 48% of 3,700 active;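 active means thallium flux slope beyond 3 SD from same-plate DMSO control mean in most replicates, usually higher, sometimes lower; inconclusive means repeat tests gave conflicting results; inactive means no significant difference from controls in most replicates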;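 further: slope of initial-normalized fluorescence between seconds 10 and 20 after thallium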
HEK counter2 = parental HEK flux effect, counter-screen 2; shares compounds with Cl transport mod; HEK293 parental, thallium flux FluoZin-2 fluorescence slope; thallium flux slope at 10 µM; 33% of 3,700 active;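 active means thallium flux slope above the same plate's solvent-control mean plus 3 SD in both duplicate wells; inconclusive means duplicate wells that disagreed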;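 further: run without ouabain in cells lacking the KCC2 cotransporter; slope of fluorescence scaled to its starting value between 10 and 20 s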
The depositor's hits bear a star; ? = inconclusive; . = no result shown. Compounds with a hit are over-represented: about 3.7% of the library has one in this group of screens.

SMILES | Furin inh | Cl transport mod | NPY1 pot ag | NPY-Y2 antag | NPY Y1 blocker | NPY-Y2 PAM-ag | KCC2 sec1 | KCC2 bumet counter | KCC2 secondary2 | HEK counter1 | KCC2 retest ouab | HEK counter2
CC(=O)c1ccc(NC(=O)CSc2ccc3nnc(-c4cccnc4)n3n2)cc1 | -24.4 | -0.0788 | 0.4 | . | 0.2 | 6.4 | . | . | . | . | . | .
O=C(NC(=S)NNC(=O)c1cnccn1)c1ccc(Cl)cc1 | -1.6 | 9.13* | -8.9 | . | . | -28.2 | 0.0124 | 0.0131* | 0.0355 | ? | ? | ?
COC(=O)[C@H](CCSC)NC(=O)Nc1cccc(Br)c1 | -19.5 | 0.437 | 19.3 | . | . | -0.7 | . | . | . | . | . | .
Cc1cc(NC(=O)CSc2ccc(-c3ccc(F)cc3)nn2)no1 | -24.0 | -5.24* | -5.7 | . | -7.2 | -6.2 | 0.00647 | 0.00503 | 0.0247* | 0.00706 | ? | 0.0101
CC1CCc2sc(C(=O)NCc3ccc(F)cc3)cc2C1 (stereo unspecified) | -10.3 | -0.876 | 11.6 | 2.5 | -2.9 | 0.7 | . | . | . | . | . | .
CC(C)(CO)NCC(=O)Nc1cc(C(F)(F)F)cc(NC(=O)CNC(C)(C)CO)c1Cl | -12.4 | 0.637 | 18.4 | 1.8 | 0.0 | 19.8 | . | . | . | . | . | .
CCC(=Nc1ccc(Cc2ccncc2)cc1)c1c(O)n(C)c(=O)n(C)c1=O | -16.3 | -3.25* | 5.6 | 0.6 | -3.3 | 3.8 | 0.00784 | ? | 0.0239* | 0.00788 | ? | 0.0116
Oc1ccc(COCc2ccccc2)c2cccnc12 | -8.9 | 3.34* | 5.3 | 0.7 | 8.4 | -4.3 | 0.00823 | 0.0276* | 0.0343 | 0.0132* | ? | 0.0111
CN1CCC(OC(c2ccccc2)c2ccccc2)CC1 | -6.4 | 4.67* | -14.9 | 1.8 | -0.6 | -9.1 | 0.0099 | 0.00693 | 0.03 | ? | 0.0218 | 0.00975
COc1ccc(C(=O)N=c2sc3c(C)ccc(OC)c3n2C)cc1 | -30.9 | 0.39 | -10.5 | 1.1 | 5.1 | -9.0 | . | . | . | . | . | .
CC(=O)c1cccc(NC(=O)Nc2ccc(C(=O)N3CCCC3)cc2)c1 | -21.0 | 7.36* | -20.4 | -1.8 | -6.1 | -14.2 | ? | 0.00377 | 0.0267 | 0.00642 | 0.0155 | 0.00942
CCOc1ccccc1Nc1nc2ccccc2n1C(C)C | -22.6 | -0.885 | 5.9 | . | 9.4 | 18.8 | . | . | . | . | . | .
O=C(N/N=C/c1ccc([N+](=O)[O-])s1)c1ccccc1Br | 8.5 | 0.896 | 1.5 | -0.7 | -4.0 | 3.2 | . | . | . | . | . | .
O=c1c2c3c(sc2n2c(=S)[nH]nc2n1Cc1ccccc1)CN(Cc1ccccc1)CC3 | -18.5 | -0.561 | -8.0 | 2.1 | -1.7 | 0.8 | . | . | . | . | . | .
N/C(CSc1ccc(Cl)cc1)=N\NC(=O)c1ccncc1 | -11.3 | -1.04 | 12.2 | . | 1.3 | 12.2 | . | . | . | . | . | .
CCOC(=O)/C=C/C(=O)Nc1nccs1 | -7.7 | -0.336 | -9.0 | 1.4 | 2.8 | 3.0 | . | . | . | . | . | .
O=C(NC(=S)NCCO)c1sc2ccccc2c1Cl | -20.6 | 3.71* | -20.4 | . | -0.2 | -19.6 | 0.00885 | 0.0106* | 0.0319 | 0.0153* | 0.0194 | 0.0121
